Test results reported in ChEMBL document CHEMBL4311941, “Development of Multifunctional Histone Deacetylase 6 Degraders with Potent Antimyeloma Activity” (J Med Chem, 2019).
Calls of active or inactive are those of the source. No cut-off for these calls is given here.

Experiments:
[1] = target: T1, Protein cereblon/Protein deacetylase HDAC6 (Homo sapiens, UniProt Q9UBN7+Q96SW2); assay: Protac activity at CRBN/HDAC6 in human MM1S cells assessed as HDAC6 degradation at 100 nM measured after 1 to 4 hrs by Western blot analysis; format: cell-based
[2] = target: T1, Protein cereblon/Protein deacetylase HDAC6; assay: Protac activity at CRBN/HDAC6 in human MM1S cells assessed as HDAC6 degradation at 100 nM measured after 6 hrs in presence of NAE inhibitor MLN 4924 by Western blot analysis; format: cell-based
[3] = target: T1, Protein cereblon/Protein deacetylase HDAC6; assay: Protac activity at CRBN/HDAC6 in human A431 cells assessed as HDAC6 degradation up to 10 uM incubated for 6 hrs by Western blot analysis; format: cell-based
[4] = target: T1, Protein cereblon/Protein deacetylase HDAC6; assay: Protac activity at CRBN/HDAC6 in human MM1S cells assessed as HDAC6 degradation at 100 nM measured after 6 hrs in presence of E3 ligase ligand pomalidomide by Western blot analysis; format: cell-based
[5] = target: T2, Protein cereblon/Zinc finger protein Aiolos (Homo sapiens) (UniProt Q96SW2+Q9UKT9); assay: Protac activity at CRBN/IKZF3 in human MM1S cells assessed as IKZF3 degradation measured after 6 hrs by Western blot analysis; format: cell-based
[6] = target: T1, Protein cereblon/Protein deacetylase HDAC6; assay: Protac activity at CRBN/HDAC6 in human A375 cells assessed as HDAC6 degradation up to 1 uM incubated for 6 hrs by Western blot analysis; format: cell-based
[7] = target: T3, Protein cereblon/Histone deacetylase 1 (Homo sapiens) (UniProt Q13547+Q96SW2); assay: Protac activity at CRBN/HDAC1 in human MM1S cells assessed as HDAC1 degradation at 100 nM measured after 6 hrs in presence of proteasome inhibitor bortezomib by Western blot analysis; format: cell-based
[8] = target: T3, Protein cereblon/Histone deacetylase 1 (Homo sapiens); assay: Protac activity at CRBN/HDAC1 in human MM1S cells assessed as HDAC1 degradation at 100 nM measured after 6 hrs in presence of proteasome inhibitor MG132 by Western blot analysis; format: cell-based
[9] = target: T4, Cereblon/Ikaros (Homo sapiens) (UniProt Q96SW2+Q13422); assay: Protac activity at CRBN/IKZF1 in human MM1S cells assessed as IKZF1 degradation at 100 nM measured after 6 hrs in presence of NAE inhibitor MLN 4924 by Western blot analysis; format: cell-based
Summary of the method: (§1)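 MM1S cells seeded at 1 × 10^6 per well overnight. Pretreated 1 h with pomalidomide, Next-A, MLN 4924 or DMSO, then given 100 nM degrader or DMSO for 6 h. Lysed in RIPA with protease inhibitors, 10−40 μg protein run on SDS-PAGE and transferred to PVDF. Blots probed for IKZF1/IKZF3, detected by ECL and quantified by densitometry.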

[10] = target: T1, Protein cereblon/Protein deacetylase HDAC6; assay: Protac activity at CRBN/HDAC6 in human MM1S cells assessed as HDAC6 degradation at 100 nM incubated for 6 hrs followed by compound washout and measured up to 48 hrs by Western blot analysis; format: cell-based
Summary of the method: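 MM1S cells treated 6 h with 100 nM, washed with PBS to remove compound, then HDAC6 followed by immunoblot for up to 48 h. Lysis in RIPA; SDS-PAGE and PVDF transfer; primary antibody 4 °C overnight, HRP secondary, ECL.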

[11] = target: T2, Protein cereblon/Zinc finger protein Aiolos (Homo sapiens); assay: Protac activity at CRBN/IKZF3 in human MM1S cells assessed as IKZF3 degradation at 100 nM measured after 6 hrs in presence of NAE inhibitor MLN 4924 by Western blot analysis; format: cell-based; summary of the method: as §1
[12] = target: T1, Protein cereblon/Protein deacetylase HDAC6; assay: Protac activity at CRBN/HDAC6 in human MM1S cells assessed as HDAC6 degradation at 10 to 100 nM measured after 6 hrs by Western blot analysis; format: cell-based
[13] = target: T1, Protein cereblon/Protein deacetylase HDAC6; assay: Protac activity at CRBN/HDAC6 in human MCF7 cells assessed as HDAC6 degradation up to 10 uM incubated for 6 hrs by Western blot analysis; format: cell-based
[14] = test system: MM1.S; assay: Effect on HDAC6 mRNA expression in human MM1S cells at 100 nM measured after 6 hrs by SYBR green dye-based qRT-PCR analysis; format: functional, cell-based
Summary of the method: (§2)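 After treatment, MM1S cells washed twice with cold PBS. Total RNA extracted and normalized, then reverse-transcribed. 10 ng cDNA amplified with SYBR Green: 50 °C 2 min, 95 °C 2 min, then 40 cycles of 95 °C 1 s / 60 °C 30 s, followed by a melt curve. Expression calculated by the 2−ΔΔCt method.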

[15] = target: T1, Protein cereblon/Protein deacetylase HDAC6; assay: Protac activity at CRBN/HDAC6 in human RS4:11 cells assessed as HDAC6 degradation up to 10 uM incubated for 6 hrs by Western blot analysis; format: cell-based
[16] = test system: MM1.S; assay: Effect on HDAC1 mRNA expression in human MM1S cells at 100 nM measured after 6 hrs by SYBR green dye-based qRT-PCR analysis; format: functional, cell-based; summary of the method: as §2
[17] = test system: MM1.S; assay: Induction of apoptosis in human MM1S cells assessed as cleavage of casapse3 measured after 48 hrs by Western blot analysis; format: functional, cell-based
[18] = target: Histone deacetylase 9 (Homo sapiens, UniProt Q9UKV0); assay: Inhibition of human N-terminal tagged human HDAC9 expressed in HEK293T/17 using Boc-[TFA-Lys]-AMC as substrate preincubated for 10 mins followed by substrate addition and measured after 60 mins by fluorescence assay
[19] = target: T1, Protein cereblon/Protein deacetylase HDAC6; assay: Protac activity at CRBN/HDAC6 in human A431 cells assessed as HDAC6 degradation up to 3 uM incubated for 12 hrs by Western blot analysis; format: cell-based
[20] = target: T2, Protein cereblon/Zinc finger protein Aiolos (Homo sapiens); assay: Protac activity at CRBN/IKZF3 in human MM1S cells assessed as IKZF3 degradation at 100 nM measured after 6 hrs in presence of E3 ligase ligand pomalidomide by Western blot analysis; format: cell-based; summary of the method: as §1
[21] = target: T4, Cereblon/Ikaros (Homo sapiens); assay: Protac activity at CRBN/IKZF1 in human MM1S cells assessed as IKZF1 degradation at 100 nM measured after 6 hrs by Western blot analysis; format: cell-based
[22] = target: T2, Protein cereblon/Zinc finger protein Aiolos (Homo sapiens); assay: Protac activity at CRBN/IKZF3 in human MM1S cells assessed as IKZF3 degradation at 100 nM measured after 6 hrs by Western blot analysis; format: cell-based
Summary of the method: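 Time course in MM1S cells (1 × 10^6 cells per well, seeded overnight) under 100 nM degrader. Whole-cell RIPA lysates analysed by 7.5−12% SDS-PAGE and PVDF immunoblot. Primary antibody at 4 °C overnight, HRP secondary 1 h, ECL detection with densitometry.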

[23] = target: T4, Cereblon/Ikaros (Homo sapiens); assay: Protac activity at CRBN/IKZF1 in human MM1S cells assessed as IKZF1 degradation measured after 6 hrs by Western blot analysis; format: cell-based
[24] = test system: MM1.S; assay: Effect on IKZF1 mRNA expression in human MM1S cells at 100 nM measured after 6 hrs by SYBR green dye-based qRT-PCR analysis; format: functional, cell-based; summary of the method: as §2
[25] = target: Protein cereblon/Histone deacetylase 4 (Homo sapiens) (UniProt P56524+Q96SW2); assay: Protac activity at CRBN/HDAC4 in human MM1S cells assessed as HDAC4 degradation measured after 6 hrs by Western blot analysis; format: cell-based
[26] = test system: MM1.S; assay: Effect on IKZF3 mRNA expression in human MM1S cells at 100 nM measured after 6 hrs by SYBR green dye-based qRT-PCR analysis; format: functional, cell-based; summary of the method: as §2
[27] = target: T1, Protein cereblon/Protein deacetylase HDAC6; assay: Protac activity at CRBN/HDAC6 in human MM1S cells assessed as induction of alpha tubulin acetylation at 100 nM measured after 6 hrs in presence of proteasome inhibitor MG132 by Western blot analysis; format: cell-based

T2 sequence (Q96SW2 whole entry, looked up): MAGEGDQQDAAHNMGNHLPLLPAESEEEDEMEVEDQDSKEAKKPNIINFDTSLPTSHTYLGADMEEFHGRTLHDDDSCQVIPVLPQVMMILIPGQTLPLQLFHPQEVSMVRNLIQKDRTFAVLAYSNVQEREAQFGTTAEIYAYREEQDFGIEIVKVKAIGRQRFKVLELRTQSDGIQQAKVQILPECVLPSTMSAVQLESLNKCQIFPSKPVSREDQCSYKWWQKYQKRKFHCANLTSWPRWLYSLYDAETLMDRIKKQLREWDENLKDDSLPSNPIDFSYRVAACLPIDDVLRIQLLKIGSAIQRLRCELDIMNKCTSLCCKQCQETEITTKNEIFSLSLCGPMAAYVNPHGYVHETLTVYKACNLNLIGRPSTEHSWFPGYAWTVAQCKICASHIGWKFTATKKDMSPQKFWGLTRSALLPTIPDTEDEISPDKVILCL
T2 sequence (Q9UKT9 whole entry, looked up): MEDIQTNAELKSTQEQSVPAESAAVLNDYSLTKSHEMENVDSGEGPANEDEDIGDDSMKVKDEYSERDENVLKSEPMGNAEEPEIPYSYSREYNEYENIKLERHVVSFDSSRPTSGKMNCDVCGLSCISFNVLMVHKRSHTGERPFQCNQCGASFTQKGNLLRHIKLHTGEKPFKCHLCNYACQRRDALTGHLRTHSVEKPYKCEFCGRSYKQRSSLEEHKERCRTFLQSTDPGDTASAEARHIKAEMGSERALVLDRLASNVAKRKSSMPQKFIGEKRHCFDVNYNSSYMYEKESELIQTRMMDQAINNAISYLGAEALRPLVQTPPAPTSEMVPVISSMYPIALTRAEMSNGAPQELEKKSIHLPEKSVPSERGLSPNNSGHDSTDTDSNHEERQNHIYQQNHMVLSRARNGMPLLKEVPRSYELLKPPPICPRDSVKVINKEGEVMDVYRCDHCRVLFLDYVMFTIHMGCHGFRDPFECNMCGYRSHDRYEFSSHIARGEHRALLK
T1 sequence (Q96SW2 whole entry, looked up): as the sequence (Q96SW2 whole entry, looked up) above
T1 sequence (Q9UBN7 whole entry, looked up): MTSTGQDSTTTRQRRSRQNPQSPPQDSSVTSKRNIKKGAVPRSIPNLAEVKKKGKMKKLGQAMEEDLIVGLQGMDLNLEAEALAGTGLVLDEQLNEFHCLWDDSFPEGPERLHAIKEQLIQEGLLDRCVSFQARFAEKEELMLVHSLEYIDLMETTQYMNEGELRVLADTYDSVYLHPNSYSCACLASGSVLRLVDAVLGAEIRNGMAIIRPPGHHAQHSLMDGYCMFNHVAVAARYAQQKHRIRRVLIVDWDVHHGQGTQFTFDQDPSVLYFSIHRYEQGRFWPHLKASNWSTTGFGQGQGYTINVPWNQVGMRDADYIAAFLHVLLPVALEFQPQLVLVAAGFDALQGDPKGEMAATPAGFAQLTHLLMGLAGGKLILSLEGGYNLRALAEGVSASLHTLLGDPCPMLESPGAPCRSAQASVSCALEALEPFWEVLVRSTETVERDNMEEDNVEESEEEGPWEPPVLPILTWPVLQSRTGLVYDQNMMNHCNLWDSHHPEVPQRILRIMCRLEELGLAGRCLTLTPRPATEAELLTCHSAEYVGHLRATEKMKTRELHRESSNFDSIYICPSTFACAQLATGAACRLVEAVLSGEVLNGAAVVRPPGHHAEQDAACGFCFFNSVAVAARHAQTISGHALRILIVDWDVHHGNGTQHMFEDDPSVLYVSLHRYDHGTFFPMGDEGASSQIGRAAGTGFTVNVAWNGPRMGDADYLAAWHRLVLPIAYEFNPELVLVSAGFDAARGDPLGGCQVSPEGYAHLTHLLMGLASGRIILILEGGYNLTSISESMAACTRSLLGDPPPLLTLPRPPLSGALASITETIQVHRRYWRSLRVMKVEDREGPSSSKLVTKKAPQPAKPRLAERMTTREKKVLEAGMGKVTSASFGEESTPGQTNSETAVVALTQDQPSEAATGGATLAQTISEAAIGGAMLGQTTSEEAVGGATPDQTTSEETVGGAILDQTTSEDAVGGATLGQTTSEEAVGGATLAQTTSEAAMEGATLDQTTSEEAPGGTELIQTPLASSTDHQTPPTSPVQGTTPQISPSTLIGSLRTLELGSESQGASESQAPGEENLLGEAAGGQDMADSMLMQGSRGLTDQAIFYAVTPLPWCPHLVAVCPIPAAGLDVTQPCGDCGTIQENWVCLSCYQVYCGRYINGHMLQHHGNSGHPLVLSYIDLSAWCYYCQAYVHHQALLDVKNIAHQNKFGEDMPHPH
T3 sequence (Q13547 whole entry, looked up): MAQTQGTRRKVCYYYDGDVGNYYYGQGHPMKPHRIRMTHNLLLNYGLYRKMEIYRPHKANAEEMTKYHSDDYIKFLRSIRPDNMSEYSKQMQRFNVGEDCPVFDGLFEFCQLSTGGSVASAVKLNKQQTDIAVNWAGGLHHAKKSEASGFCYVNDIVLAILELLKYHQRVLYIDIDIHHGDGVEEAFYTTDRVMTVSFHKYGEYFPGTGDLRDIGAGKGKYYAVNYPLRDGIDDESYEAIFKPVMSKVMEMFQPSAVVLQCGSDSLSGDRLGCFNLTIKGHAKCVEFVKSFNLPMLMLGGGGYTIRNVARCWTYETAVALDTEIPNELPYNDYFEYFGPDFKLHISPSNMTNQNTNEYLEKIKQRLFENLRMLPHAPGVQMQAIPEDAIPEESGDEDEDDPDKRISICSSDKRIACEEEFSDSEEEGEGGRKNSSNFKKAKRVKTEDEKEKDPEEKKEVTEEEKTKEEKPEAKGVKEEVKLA
T3 sequence (Q96SW2 whole entry, looked up): as the sequence (Q96SW2 whole entry, looked up) above
Histone deacetylase 9, sequence (Q9UKV0 whole entry): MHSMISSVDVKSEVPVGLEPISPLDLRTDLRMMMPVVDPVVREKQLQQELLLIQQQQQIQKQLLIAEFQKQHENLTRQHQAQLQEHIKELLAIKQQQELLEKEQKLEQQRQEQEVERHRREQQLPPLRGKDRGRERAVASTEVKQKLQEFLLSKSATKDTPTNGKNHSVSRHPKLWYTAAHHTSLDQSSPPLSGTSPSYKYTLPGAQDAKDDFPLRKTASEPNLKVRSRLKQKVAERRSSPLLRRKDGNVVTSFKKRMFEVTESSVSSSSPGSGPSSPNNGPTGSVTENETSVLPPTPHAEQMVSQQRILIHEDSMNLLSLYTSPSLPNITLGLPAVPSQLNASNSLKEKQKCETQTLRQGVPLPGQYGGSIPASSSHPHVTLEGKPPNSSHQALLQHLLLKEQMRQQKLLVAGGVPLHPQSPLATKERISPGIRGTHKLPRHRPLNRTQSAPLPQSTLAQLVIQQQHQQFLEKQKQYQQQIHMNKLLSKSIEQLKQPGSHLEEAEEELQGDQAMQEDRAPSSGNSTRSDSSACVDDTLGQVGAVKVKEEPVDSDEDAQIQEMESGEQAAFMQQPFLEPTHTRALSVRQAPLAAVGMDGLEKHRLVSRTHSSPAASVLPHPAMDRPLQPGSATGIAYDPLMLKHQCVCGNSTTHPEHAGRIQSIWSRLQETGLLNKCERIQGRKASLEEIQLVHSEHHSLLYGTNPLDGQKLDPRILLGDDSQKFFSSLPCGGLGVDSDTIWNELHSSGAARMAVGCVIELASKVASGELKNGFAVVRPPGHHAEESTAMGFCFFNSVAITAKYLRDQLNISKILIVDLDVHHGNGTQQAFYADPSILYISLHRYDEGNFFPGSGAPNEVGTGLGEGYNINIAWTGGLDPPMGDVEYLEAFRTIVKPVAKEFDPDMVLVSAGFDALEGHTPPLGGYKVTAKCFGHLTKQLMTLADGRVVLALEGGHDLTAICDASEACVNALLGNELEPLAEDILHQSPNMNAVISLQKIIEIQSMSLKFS
Protein cereblon/Histone deacetylase 4 (Homo sapiens), sequence (P56524 whole entry, looked up): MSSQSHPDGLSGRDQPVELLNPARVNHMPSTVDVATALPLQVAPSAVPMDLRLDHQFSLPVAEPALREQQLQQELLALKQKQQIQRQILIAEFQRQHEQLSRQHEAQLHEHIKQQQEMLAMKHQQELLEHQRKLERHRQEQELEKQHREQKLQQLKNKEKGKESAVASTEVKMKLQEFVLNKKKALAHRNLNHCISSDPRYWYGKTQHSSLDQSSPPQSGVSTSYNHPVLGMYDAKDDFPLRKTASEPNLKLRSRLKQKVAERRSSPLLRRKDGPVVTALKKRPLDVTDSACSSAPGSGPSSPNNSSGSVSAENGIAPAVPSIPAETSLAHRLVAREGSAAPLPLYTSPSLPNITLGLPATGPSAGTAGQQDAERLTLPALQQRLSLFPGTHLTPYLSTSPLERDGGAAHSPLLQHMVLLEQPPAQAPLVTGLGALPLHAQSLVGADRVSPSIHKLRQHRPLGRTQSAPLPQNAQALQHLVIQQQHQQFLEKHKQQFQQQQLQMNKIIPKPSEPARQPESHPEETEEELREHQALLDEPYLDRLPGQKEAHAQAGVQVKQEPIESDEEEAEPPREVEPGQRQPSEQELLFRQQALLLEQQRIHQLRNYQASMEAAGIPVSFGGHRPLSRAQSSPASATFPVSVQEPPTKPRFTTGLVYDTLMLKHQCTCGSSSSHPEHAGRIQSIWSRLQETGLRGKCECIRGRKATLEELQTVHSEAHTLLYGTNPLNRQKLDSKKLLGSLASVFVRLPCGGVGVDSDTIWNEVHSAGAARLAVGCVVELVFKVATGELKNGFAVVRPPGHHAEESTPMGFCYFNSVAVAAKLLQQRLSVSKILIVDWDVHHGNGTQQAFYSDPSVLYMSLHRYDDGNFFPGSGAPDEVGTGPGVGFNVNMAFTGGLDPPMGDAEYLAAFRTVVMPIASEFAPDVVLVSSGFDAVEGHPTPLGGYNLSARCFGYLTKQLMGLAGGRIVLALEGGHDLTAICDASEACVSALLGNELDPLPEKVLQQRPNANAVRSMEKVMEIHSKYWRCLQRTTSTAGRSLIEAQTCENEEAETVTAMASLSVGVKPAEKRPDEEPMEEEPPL
Protein cereblon/Histone deacetylase 4 (Homo sapiens), sequence (Q96SW2 whole entry, looked up): as the sequence (Q96SW2 whole entry, looked up) above

## CCCCN(Cc1ccc(C(=O)NO)cc1)C(=O)Nc1ccc(OCCCCCn2cc(CNc3cccc4c3C(=O)N(C3CCC(=O)NC3=O)C4=O)nn2)cc1 (configuration not stated)
[1]
  Activity: Dose-dependent effect
[2]
  Activity: inactive
[3]
  Activity: Active
[4]
  Activity: inactive
[5]
  Activity: Dose-dependent effect
[6]
  Activity: Active
[7]
  Activity: inactive
[8]
  Activity: inactive
[9]
  Activity: inactive
[10]
  Activity: Active
[11]
  Activity: inactive
[12]
  Activity: Active
[13]
  Activity: Active
[14]
  Activity: Active
[15]
  Activity: Active
[16]
  Activity: Active
[17]
  Activity: Dose-dependent effect
[18]
  IC50: 0.3 to 30 µM
[19]
  Activity: Active
[20]
  Activity: Active
[21]
  Activity: Active
[22]
  Activity: Active
[23]
  Activity: Dose-dependent effect
[24]
  Activity: Active
[25]
  Activity: inactive
[26]
  Activity: Active
[27]
  Activity: inactive
